Results reported in ChEMBL document CHEMBL4007421, “Discovery and Preclinical Characterization of 3-((4-(4-Chlorophenyl)-7-fluoroquinoline-3-yl)sulfonyl)benzonitrile, a Novel Non-acetylenic Metabotropic Glutamate Receptor 5 (mGluR5) Negative Allosteric Modulator for Psychiatric Indications” (J Med Chem, 2017).
In brackets after ≈: the same amount, converted by molar mass.

Tests used:
[1] = Terminal elimination half life in fasted female beagle dog at 1 mg/kg, po; assay type: ADME, organism-based, Canis lupus familiaris; settings: in vivo, read-out: beta t1/2 (converted)
In short: (§1)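 Single-dose PK: i.v. and oral dosing in Crl:CD(SD) rats and beagle dogs, plus a pilot oral nasogastric study in Cynomolgus monkeys using a Type IV lipid formulation. Rat i.v. vehicle was 80% cosolvent. Monkeys were fasted from 2 h before until 2 h after dosing, n=3 per sex. Rats also received [14C]-labelled compound orally at 50 mg/kg, with total radioactivity followed. Parameters are means; monkey values are medians.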

[2] = AUC(0 to 8 hrs) in fasted male cynomolgus monkey at 9 mg/kg, po administered as single dose; assay type: ADME, organism-based, Macaca fascicularis; set-up: dose 9 mg/kg, time < 6 hr, route oral; settings: in vivo
Rattus norvegicus [3] = assay: Anxiolytic activity in po dosed Wistar rat assessed as reduction in freezing behavior by contextual fearing test; assay type: functional
Cytochrome P450 2C9 = Cytochrome P450 2C9 (Homo sapiens, UniProt P11712); assay: Inhibition of CYP2C9 in human liver microsomes; assay type: ADME
Rattus norvegicus [4] = assay: Terminal elimination half life in female Crl:CD(SD) rat at 50 mg/kg, po using [14C]labeled compound; assay type: ADME, organism-based; settings: in vivo; in short: as §1
Cytochrome P450 3A4 = Cytochrome P450 3A4 (Homo sapiens, UniProt P08684); assay: Inhibition of CYP3A4 in human liver microsomes; assay type: ADME
[5] = Aqueous solubility of the compound at pH 7.4; assay type: physicochemical
[6] = Terminal elimination half life in male beagle dog at 0.5 mg/kg, iv administered as infusion; assay type: ADME, organism-based, Canis lupus familiaris; settings: in vivo, read-out: beta t1/2 (converted); in short: as §1
[7] = Terminal elimination half life in fasted female cynomolgus monkey at 9 mg/kg, po administered as single dose; assay type: ADME, organism-based, Macaca fascicularis; settings: in vivo, read-out: beta t1/2 (converted); in short: as §1
Liver [8] = assay: Intrinsic clearance in rat liver microsomes at 2.5 uM assessed per gram of liver; assay type: ADME, microsome
Plasma = assay: Plasma concentration in Wistar rat at 30 mg/kg, po administered as single dose; assay type: ADME, organism-based; settings: in vivo
Cytochrome P450 1A2 = molecular target: T1, Cytochrome P450 1A2 (Homo sapiens, UniProt P05177); assay: Inhibition of CYP1A2 in human liver microsomes; assay type: ADME
T1 sequence (P05177 whole entry): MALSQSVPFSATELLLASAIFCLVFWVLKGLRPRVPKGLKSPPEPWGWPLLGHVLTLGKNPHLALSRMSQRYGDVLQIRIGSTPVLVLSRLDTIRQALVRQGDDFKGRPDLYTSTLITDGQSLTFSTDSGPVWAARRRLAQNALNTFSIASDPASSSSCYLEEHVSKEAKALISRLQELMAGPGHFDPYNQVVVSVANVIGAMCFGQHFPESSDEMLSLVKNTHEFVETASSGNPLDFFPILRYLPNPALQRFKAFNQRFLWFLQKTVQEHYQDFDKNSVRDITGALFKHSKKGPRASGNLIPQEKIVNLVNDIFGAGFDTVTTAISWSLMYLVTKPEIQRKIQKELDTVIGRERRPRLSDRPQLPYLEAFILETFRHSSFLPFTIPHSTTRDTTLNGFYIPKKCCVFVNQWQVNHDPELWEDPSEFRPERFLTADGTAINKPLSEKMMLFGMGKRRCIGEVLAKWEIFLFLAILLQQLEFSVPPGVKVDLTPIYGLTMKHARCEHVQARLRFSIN

[9] = AUC(0 to 8 hrs) in fasted female cynomolgus monkey at 9 mg/kg, po administered as single dose; assay type: ADME, organism-based, Macaca fascicularis; set-up: time < 6 hr, dose 9 mg/kg, route oral; settings: in vivo
[10] = AUC in fasted male beagle dog at 1 mg/kg, po; assay type: ADME, organism-based, Canis lupus familiaris; settings: in vivo
[11] = Volume of distribution in female beagle dog at 0.5 mg/kg, iv administered as infusion; assay type: ADME, organism-based, Canis lupus familiaris; settings: in vivo; in short: as §1
[12] = Terminal elimination half life in female Crl:CD(SD) rat at 4.5 mg/kg, po; assay type: ADME, organism-based; settings: in vivo, read-out: beta t1/2 (converted); in short: as §1
[13] = Terminal elimination half life in male Crl:CD(SD) rat at 4.5 mg/kg, po; assay type: ADME, organism-based; settings: in vivo, read-out: beta t1/2 (converted); in short: as §1
[14] = Terminal elimination half life in fasted male cynomolgus monkey at 9 mg/kg, po administered as single dose; assay type: ADME, organism-based, Macaca fascicularis; settings: in vivo, read-out: beta t1/2 (converted); in short: as §1
[15] = AUC in male Crl:CD(SD) rat at 0.5 mg/kg, iv; assay type: ADME, organism-based; settings: in vivo
[16] = molecular target: Metabotropic glutamate receptor 5 (Homo sapiens, UniProt P41594); assay: Negative allosteric modulation of human mGluR5a expressed in CHO cells assessed as reduction in DHPG-induced cytosolic Ca2+ influx after 10 to 20 mins by fluo-4/AM-dye based fluorometric analysis; assay type: functional, cell-based
[17] = Cmax in female Crl:CD(SD) rat at 4.5 mg/kg, po; assay type: ADME, organism-based; set-up: dose 4.5 mg/kg, route oral; settings: in vivo
[18] = Cmax in fasted male cynomolgus monkey at 9 mg/kg, po administered as single dose; assay type: ADME, organism-based, Macaca fascicularis; set-up: dose 9 mg/kg, route oral; settings: in vivo
Rattus norvegicus [19] = assay: Effect on spatial learning performance in po dosed Wistar rat measured as escape latency dosed 1 hr prior to first daily trial by Morris water maze test; assay type: ADME, organism-based; settings: in vivo
In short: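 Morris water maze with male Harlan-Wistar rats (190–220 g): three trials a day for 4 days, hidden 10 cm platform, video tracking; 30 mg/kg p.o. in Type IV lipid formulation 1 h before first daily trial; plasma taken after last Day 4 trial; 7–17 rats/group.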

[20] = Terminal elimination half life in female beagle dog at 0.5 mg/kg, iv administered as infusion; assay type: ADME, organism-based, Canis lupus familiaris; settings: in vivo, read-out: beta t1/2 (converted); in short: as §1
[21] = Cmax in male beagle dog at 0.5 mg/kg, iv administered as infusion; assay type: ADME, organism-based, Canis lupus familiaris; set-up: dose 0.5 mg/kg, route intravenous; settings: in vivo
[22] = Tmax in fasted female beagle dog at 1 mg/kg, po; assay type: ADME, organism-based, Canis lupus familiaris; settings: in vivo; in short: as §1
[23] = Plasma protein binding in dog; assay type: ADME, cell-free, Canis lupus familiaris; settings: read-out: PPB (converted)
[24] = molecular target: Metabotropic glutamate receptor 5 (Rattus norvegicus, UniProt P31424); assay: Displacement of [3H]M-MPEP from mGluR5 in Sprague-Dawley rat cerebrocortical membranes after 60 mins
[25] = Volume of distribution in female Crl:CD(SD) rat at 0.5 mg/kg, iv; assay type: ADME, organism-based; settings: in vivo; in short: as §1
[26] = AUC in female Crl:CD(SD) rat at 0.5 mg/kg, iv; assay type: ADME, organism-based; settings: in vivo
[27] = Plasma protein binding in rat; assay type: ADME, cell-free; settings: read-out: PPB (converted)
[28] = Tmax in fasted female cynomolgus monkey at 9 mg/kg, po administered as single dose; assay type: ADME, organism-based, Macaca fascicularis; settings: in vivo; in short: as §1
[29] = Tmax in female beagle dog at 0.5 mg/kg, iv administered as infusion; assay type: ADME, organism-based, Canis lupus familiaris; settings: in vivo; in short: as §1
[30] = Tmax in male beagle dog at 0.5 mg/kg, iv administered as infusion; assay type: ADME, organism-based, Canis lupus familiaris; settings: in vivo; in short: as §1
Rattus norvegicus [31] = assay: Anxiolytic activity in ip dosed Wistar rat assessed as increase in water drinking time during punished period administered as suspension by Vogel punished drinking conflict test; assay type: functional; settings: read-out: MED
In short: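 Vogel punished-drinking test in rats, single i.p. or p.o. dose as suspension in 5% Tween 80; plasma sampled ~45 min after i.p. or ~75 min after p.o. dosing.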

[32] = Cmax in female beagle dog at 0.5 mg/kg, iv administered as infusion; assay type: ADME, organism-based, Canis lupus familiaris; set-up: dose 0.5 mg/kg, route intravenous; settings: in vivo
[33] = Tmax in fasted male beagle dog at 1 mg/kg, po; assay type: ADME, organism-based, Canis lupus familiaris; settings: in vivo; in short: as §1
[34] = Tmax in fasted male cynomolgus monkey at 9 mg/kg, po administered as single dose; assay type: ADME, organism-based, Macaca fascicularis; settings: in vivo; in short: as §1
Liver [35] = assay: Intrinsic clearance in dog liver microsomes at 2.5 uM assessed per gram of liver; assay type: ADME, Canis lupus familiaris, microsome

Sequence of Metabotropic glutamate receptor 5 (Rattus norvegicus, UniProt P31424) (P31424 whole entry): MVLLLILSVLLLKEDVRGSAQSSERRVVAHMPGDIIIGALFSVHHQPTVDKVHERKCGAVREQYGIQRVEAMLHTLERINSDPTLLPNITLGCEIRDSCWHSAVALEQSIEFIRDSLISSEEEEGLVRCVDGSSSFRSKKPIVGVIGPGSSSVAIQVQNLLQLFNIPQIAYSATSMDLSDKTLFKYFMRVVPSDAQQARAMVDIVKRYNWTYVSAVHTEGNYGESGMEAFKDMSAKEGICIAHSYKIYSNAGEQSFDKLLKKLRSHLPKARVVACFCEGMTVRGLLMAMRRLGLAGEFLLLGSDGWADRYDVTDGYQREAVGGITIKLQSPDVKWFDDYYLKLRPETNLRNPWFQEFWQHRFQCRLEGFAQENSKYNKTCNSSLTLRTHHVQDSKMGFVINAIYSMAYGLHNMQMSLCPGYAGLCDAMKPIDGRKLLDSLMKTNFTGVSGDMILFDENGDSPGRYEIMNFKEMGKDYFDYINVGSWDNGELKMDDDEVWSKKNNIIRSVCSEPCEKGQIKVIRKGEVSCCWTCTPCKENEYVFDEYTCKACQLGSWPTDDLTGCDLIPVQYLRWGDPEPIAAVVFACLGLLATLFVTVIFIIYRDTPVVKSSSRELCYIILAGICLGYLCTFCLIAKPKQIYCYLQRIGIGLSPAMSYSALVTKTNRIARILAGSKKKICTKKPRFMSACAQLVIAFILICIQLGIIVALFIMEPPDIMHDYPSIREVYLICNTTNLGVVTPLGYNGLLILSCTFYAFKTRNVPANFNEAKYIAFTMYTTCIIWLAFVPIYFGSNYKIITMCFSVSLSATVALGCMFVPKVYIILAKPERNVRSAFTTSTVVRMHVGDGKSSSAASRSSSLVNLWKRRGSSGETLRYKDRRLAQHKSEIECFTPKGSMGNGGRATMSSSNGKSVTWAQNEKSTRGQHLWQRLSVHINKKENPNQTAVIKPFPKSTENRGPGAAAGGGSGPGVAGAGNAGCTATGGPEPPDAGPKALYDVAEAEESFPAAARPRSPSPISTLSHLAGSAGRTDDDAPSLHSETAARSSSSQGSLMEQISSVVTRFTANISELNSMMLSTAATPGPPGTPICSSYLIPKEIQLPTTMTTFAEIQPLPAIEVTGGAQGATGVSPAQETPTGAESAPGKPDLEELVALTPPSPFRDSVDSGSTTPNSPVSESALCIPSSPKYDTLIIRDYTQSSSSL
Sequence of Cytochrome P450 2C9 (P11712 whole entry): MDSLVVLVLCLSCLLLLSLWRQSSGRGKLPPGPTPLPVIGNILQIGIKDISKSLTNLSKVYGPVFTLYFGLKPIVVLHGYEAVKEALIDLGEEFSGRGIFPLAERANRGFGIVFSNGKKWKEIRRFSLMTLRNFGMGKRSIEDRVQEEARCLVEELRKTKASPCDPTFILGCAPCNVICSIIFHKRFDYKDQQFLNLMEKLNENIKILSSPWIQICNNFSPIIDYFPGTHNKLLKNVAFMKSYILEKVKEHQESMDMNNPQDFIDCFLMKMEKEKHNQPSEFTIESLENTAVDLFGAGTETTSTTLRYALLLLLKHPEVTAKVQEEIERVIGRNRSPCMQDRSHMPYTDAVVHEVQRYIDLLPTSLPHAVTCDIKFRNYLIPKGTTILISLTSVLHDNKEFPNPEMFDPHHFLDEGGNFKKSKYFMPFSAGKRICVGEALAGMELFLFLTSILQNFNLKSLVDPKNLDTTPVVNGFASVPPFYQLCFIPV
Sequence of Metabotropic glutamate receptor 5 (Homo sapiens, UniProt P41594) (P41594 whole entry): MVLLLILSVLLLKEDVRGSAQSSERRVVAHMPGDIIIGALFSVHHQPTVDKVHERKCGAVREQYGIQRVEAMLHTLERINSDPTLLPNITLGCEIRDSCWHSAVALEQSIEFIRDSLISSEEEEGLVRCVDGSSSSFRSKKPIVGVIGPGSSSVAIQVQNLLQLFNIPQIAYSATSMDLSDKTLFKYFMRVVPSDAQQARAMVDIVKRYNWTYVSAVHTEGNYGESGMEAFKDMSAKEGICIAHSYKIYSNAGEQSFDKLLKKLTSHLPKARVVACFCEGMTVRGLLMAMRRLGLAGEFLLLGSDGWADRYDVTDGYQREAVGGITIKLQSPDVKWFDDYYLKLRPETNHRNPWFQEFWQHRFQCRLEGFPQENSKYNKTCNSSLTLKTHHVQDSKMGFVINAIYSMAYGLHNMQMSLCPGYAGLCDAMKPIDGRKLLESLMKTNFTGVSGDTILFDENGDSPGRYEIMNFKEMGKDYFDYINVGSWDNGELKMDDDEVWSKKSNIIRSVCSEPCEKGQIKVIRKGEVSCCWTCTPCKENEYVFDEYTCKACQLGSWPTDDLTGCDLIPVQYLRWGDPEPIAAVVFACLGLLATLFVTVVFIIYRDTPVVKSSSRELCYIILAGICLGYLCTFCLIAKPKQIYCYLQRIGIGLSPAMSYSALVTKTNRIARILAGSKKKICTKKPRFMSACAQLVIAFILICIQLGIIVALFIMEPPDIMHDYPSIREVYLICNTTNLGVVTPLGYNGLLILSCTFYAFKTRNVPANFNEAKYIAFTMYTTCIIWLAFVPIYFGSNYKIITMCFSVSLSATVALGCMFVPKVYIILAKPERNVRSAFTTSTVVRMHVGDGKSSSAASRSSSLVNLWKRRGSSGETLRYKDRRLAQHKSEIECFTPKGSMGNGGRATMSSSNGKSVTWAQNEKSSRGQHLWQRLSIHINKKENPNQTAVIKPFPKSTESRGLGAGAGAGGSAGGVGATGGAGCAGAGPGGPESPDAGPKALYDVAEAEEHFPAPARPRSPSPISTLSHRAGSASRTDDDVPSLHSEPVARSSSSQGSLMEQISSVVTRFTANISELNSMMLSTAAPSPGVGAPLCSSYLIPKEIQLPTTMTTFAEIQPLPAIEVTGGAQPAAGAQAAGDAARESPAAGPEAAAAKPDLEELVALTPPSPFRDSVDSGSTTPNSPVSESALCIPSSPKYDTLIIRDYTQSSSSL
Sequence of Cytochrome P450 3A4 (P08684 whole entry): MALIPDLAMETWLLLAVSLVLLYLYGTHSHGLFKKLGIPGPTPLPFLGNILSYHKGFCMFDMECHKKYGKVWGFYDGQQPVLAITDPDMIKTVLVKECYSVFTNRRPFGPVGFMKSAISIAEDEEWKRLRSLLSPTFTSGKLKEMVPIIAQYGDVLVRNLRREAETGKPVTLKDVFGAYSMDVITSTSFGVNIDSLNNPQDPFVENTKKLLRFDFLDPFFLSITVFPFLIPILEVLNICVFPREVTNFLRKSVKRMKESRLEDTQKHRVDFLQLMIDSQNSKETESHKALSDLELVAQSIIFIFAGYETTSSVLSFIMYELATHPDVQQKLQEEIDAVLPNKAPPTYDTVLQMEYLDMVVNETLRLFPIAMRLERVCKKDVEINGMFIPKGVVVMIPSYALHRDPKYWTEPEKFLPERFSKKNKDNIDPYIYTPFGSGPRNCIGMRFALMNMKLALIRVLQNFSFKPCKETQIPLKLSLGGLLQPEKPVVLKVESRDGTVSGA

- half-life [1]: 642 min
- AUC(0-t) at 6 h [2]: 0.132 µM·h
- IC50 (Cytochrome P450 2C9): > 10 µM
- beta t1/2 (Rattus norvegicus [4]): 8 h
- IC50 (Cytochrome P450 3A4): > 10 µM
- solubility [5]: 10 µg/mL (≈ 23.6 µM)
- half-life [6]: 732 min
- half-life [7]: 126 min
- CLint (Liver [8]): 0.25 mL/min/g
- concentration (Plasma): 986 nM
- IC50 (Cytochrome P450 1A2): > 10 µM
- AUC(0-t) at 6 h [9]: 0.087 µM·h
- AUC [10]: 1.86 µM·h
- Vd [11]: 9.2 L/kg
- half-life [12]: 378 min
- half-life [13]: 424 min
- half-life [14]: 84 min
- AUC [15]: 0.707 µM·h
- IC50 [16]: 13 nM
- Cmax [17]: 650 nM
- Cmax [18]: 57 nM
- MED (Rattus norvegicus [19]): > 30 mg/kg
- half-life [20]: 708 min
- Cmax [21]: 1540 nM
- Tmax [22]: 49.8 min
- fraction unbound [23]: 0.0025
- Ki [24]: 55.3 nM
- Vd [25]: 9.6 L/kg
- AUC [26]: 1.38 µM·h
- fraction unbound [27]: 0.0027
- Tmax [28]: 1.3 h
- Tmax [29]: 30 min
- Tmax [30]: 30 min
- Cmax [32]: 1140 nM
- Tmax [33]: 45 min
- Tmax [34]: 1.7 h
- CLint (Liver [35]): 0.27 mL/min/g
Compound: N#Cc1cccc(S(=O)(=O)c2cnc3cc(F)ccc3c2-c2ccc(Cl)cc2)c1
- Activity (Rattus norvegicus [3]): Dose-dependent effect
- ED50 (Rattus norvegicus [3]): 0.95 mg/kg
- Activity (Rattus norvegicus [19]): Non-Toxic
- minimal effective dose (Rattus norvegicus [31]): 3 mg/kg
